Experimental data gathered from unrelated publications.
AGTR2: Type-2 angiotensin II receptor (AGTR2, Homo sapiens, UniProt P50052)
Urease: Urease (Canavalia ensiformis, UniProt P07374)
Adora2a: Adenosine receptor A2a (Adora2a, Rattus norvegicus, UniProt P30543)

Compound	target	assay	system	setting	Ki
CCc1ccc(C(=O)N[C@H](C(=O)O)C(C)CC)cc1C(=O)N(CC)CC (stereo in doubt)	AGTR2	ligand displacement in cells, radioligand			10 µM
Oc1ccccc1OCc1nn2c(-c3cccc(Br)c3)nnc2s1	Urease	enzyme activity, inhibitor			2.25 µM
CC(=O)NO	Urease	enzyme activity, inhibitor			18.1 µM
CC(C)CN1CCCn2c1nc1c2c(=O)n(C)c(=O)n1C	Adora2a	ligand displacement, radioligand		cell membranes	0.87 µM
N#Cc1c(N)nc(SCC(N)=O)c(C#N)c1-c1ccc(O)cc1	Adora2a	ligand displacement, radioligand		cell membranes	0.338 µM
CCCCN1CCCn2c1nc1c2c(=O)n(CCC)c(=O)n1CCC	Adora2a	ligand displacement, radioligand		cell membranes	0.3 µM
COc1cccc(-c2c(C#N)c(N)nc(SCC(N)=O)c2C#N)c1	Adora2a	ligand displacement, radioligand		cell membranes	1.2 µM
COc1ccccc1N1CCN(CCCCN2CCc3ccccc3C2=O)CC1	D(1A) dopamine receptor (DRD1, Homo sapiens, UniProt P21728)	cell-free assay, radioligand			1.62 µM
COc1cccc(-c2c(C#N)c(N)nc(SCc3cccc(C)n3)c2C#N)c1	Adora2a	ligand displacement, radioligand		cell membranes	0.0483 µM
CCC(C)[C@H](NC(=O)c1cccc(C(=O)N(C)Cc2ccccc2)c1)C(=O)O (stereo in doubt)	AGTR2	ligand displacement in cells, radioligand			9 µM
N#Cc1c(N)nc(SCC(N)=O)c(C#N)c1-c1cccc(O)c1	Adora2a	ligand displacement, radioligand		cell membranes	0.751 µM
CCCCN1CCCn2c1nc1c2c(=O)n(C)c(=O)n1C	Adora2a	ligand displacement, radioligand		cell membranes	1.75 µM
COc1ccc(-c2c(C#N)c(N)nc(SCC(N)=O)c2C#N)cc1	Adora2a	ligand displacement, radioligand		cell membranes	1.47 µM
CCC(C)[C@H](NC(=O)c1ccc(C(=O)N(Cc2ccccc2)Cc2ccccc2)cc1)C(=O)O (stereo in doubt)	AGTR2	ligand displacement in cells, radioligand			35 µM
Cc1cc(C)c2c(c1)[C@@H](N(Cc1cc(C(F)(F)F)cc(C(F)(F)F)c1)c1nnn(C)n1)CCCN2C[C@H]1CC[C@H](C(=O)O)CC1	Cytochrome P450 2B6 (CYP2B6, Homo sapiens, UniProt P20813)	enzyme activity, inhibitor	human, liver microsomes	pH 7.4	6.3 µM
CCCCn1c(=O)c2[nH]c(C34CC5CC(CC3C5)C4)nc2n(CCCO)c1=O	Adora2a	ligand displacement, radioligand		cell membranes	0.371 µM
CCc1ccc(C(=O)N[C@H](C(=O)O)C(C)CC)cc1C(=O)N(C)Cc1ccccc1 (stereo in doubt)	AGTR2	ligand displacement in cells, radioligand			16 µM
CCCCCCN1CCCn2c1nc1c2c(=O)n(C)c(=O)n1C	Adora2a	ligand displacement, radioligand		cell membranes	0.82 µM
N#Cc1c(N)nc2sc(C(N)=O)c(N)c2c1-c1ccc2c(c1)OCO2	Adora2a	ligand displacement, radioligand		cell membranes	1.06 µM
CCC(C)[C@H](NC(=O)c1cccc(C(=O)N(Cc2ccccc2)Cc2ccccc2)c1)C(=O)O (stereo in doubt)	AGTR2	ligand displacement in cells, radioligand			7.5 µM
CCc1nc2cc(OCCCCN3CCC(c4cccc(Cl)c4Cl)CC3)ccc2s1	Sodium-dependent serotonin transporter (SLC6A4, Homo sapiens, UniProt P31645)	ligand displacement, radioligand			0.58 µM
CCCN1CCCn2c1nc1c2c(=O)n(C)c(=O)n1C	Adora2a	ligand displacement, radioligand		cell membranes	1.29 µM
CCC(C)[C@H](NC(=O)c1ccc(C)c(C(=O)N(CC)CC)c1)C(=O)O (stereo in doubt)	AGTR2	ligand displacement in cells, radioligand			2.4 µM
CC(C)CC(C)N1CCCn2c1nc1c2c(=O)n(C)c(=O)n1C (stereo not shown)	Adora2a	ligand displacement, radioligand		cell membranes	5.37 µM
CCc1ccc(C(=O)N[C@H](C(=O)O)C(C)CC)cc1C(=O)N(Cc1ccccc1)Cc1ccccc1 (stereo in doubt)	AGTR2	ligand displacement in cells, radioligand			4.4 µM
